# Bioassay records deposited in PubChem BioAssay by The Scripps Research Institute Molecular Screening Center.
# Rows were chosen to be rich in hits. Some 3.3% of all compounds tested hit in one or more screens of this group.
# LEDGF integ inh: blockers of LEDGF/p75-dependent integrase strand transfer – biochemical, TR-FRET, high throughput, primary screen | HIV-1 integrase (with human LEDGF/p75) | 370,000 tested, 0.64% active | TR-FRET IN-LEDGF/p75 DNA integration, Eu/Cy5 | inhibition, % at 3.7 µM;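 active means inhibition above the screen-wide mean plus 3 SD, cut at about 13% in these data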;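 further: signal is the Cy5 over europium emission ratio at 671 and 618 nm; 0% = plate median of compound wells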
# SIAE primary: human SIAE inhibitors, primary screen, biochemical, fluorescence polarization, FP-Rh probe, 1536-well HTS | inhibition, % at 9.66 µM | AID 1053197, 2014 | 370,000 tested, 0.69% active | SIAE FP-Rh probe binding;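 active means inhibition above a cutoff: mean of compounds within the control limits plus 3 SD of those, cut at about 17% in these data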;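 further: 0% = plate median of compound wells and 100% = probe without SIAE protein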
# TDP2 inh: human TDP2 enzyme inhibitors, primary screen, biochemical, epi absorbance, recombinant enzyme. T5PNP hydrolysis, p-nitrophenol absorbance 415 nm. inhibition, % at 12.8 µM. 370,000 tested, 0.34% active. AID 720702, 2013;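 active means inhibition above the mean of all tested compounds plus 3 SD, set per campaign, cut at about 25% in these data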;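 further: 0% = DMSO with enzyme and 100% = buffer with substrate but no TDP2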
#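 System – recombinant human TDP2 · Amount – 120 nM TDP2 per well · Buffer or medium – Mg2+-containing Tris-HCl buffer, pH 7.5 · Reagent – T5PNP substrate, 5 mM · Dosing – 12.8 µM single point, 1% DMSO · Incubation – 2 h at 37 °C · Measured by – epi absorbance · Read-out basis – percent inhibition · Benchmarks – high control without enzyme, low control DMSO plus TDP2 · Repeats – singlicate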
# PRMT1 inh: PRMT1 methyltransferase inhibitors, primary screen, biochemical, fluorescence polarization; inhibition, % at 2.79 µM; Protein arginine N-methyltransferase 1 (Homo sapiens), Q99873; recombinant PRMT1, activity-based probe fluorescence polarization; 370,000 tested, 1.3% active;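 active means inhibition above about 21% made by adding two undisclosed values, limit read from the data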
# UHRF1 binding: UHRF1 methylated DNA binding inhibitors, primary screen, counter-screen for MBD2 inhibitor project, biochemical, TR-FRET, human UHRF1, single concentration. E3 ubiquitin-protein ligase UHRF1 (Homo sapiens), Q96T88. UHRF1 binding to methylated oligo. inhibition, % at 4.4 µM. AID 687016, 2013. 370,000 tested, 0.75% active; in the data active means inhibition above about 21%;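 further: UHRF1 SRA domain binding a hemimethylated CpG hairpin DNA probe; 0% = median of test compound wells and 100% = reference inhibitor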
# Target sequence (Q96T88 whole entry, looked up, the tested form may be a part): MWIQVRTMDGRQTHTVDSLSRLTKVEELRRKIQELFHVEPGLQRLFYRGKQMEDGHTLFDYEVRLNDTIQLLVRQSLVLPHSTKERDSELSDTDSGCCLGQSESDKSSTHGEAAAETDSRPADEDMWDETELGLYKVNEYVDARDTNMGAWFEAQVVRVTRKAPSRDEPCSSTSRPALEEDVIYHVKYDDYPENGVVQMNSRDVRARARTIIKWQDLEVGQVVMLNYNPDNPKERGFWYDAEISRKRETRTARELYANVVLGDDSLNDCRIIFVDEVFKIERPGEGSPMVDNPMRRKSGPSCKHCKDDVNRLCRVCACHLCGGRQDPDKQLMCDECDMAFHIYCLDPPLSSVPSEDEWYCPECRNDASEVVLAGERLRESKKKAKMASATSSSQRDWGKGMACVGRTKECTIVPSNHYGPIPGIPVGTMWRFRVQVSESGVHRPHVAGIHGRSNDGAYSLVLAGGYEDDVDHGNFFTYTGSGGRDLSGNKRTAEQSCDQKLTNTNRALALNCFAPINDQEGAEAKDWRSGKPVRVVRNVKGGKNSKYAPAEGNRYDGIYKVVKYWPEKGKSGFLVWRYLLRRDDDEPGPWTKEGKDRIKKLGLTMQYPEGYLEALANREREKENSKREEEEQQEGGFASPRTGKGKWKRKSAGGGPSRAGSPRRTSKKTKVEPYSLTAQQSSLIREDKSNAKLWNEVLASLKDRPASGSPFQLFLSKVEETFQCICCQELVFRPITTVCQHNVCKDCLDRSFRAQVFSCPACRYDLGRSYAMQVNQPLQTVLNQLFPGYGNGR
# MBD2 DNA inh: inhibitors of MBD2 binding to methylated DNA, primary screen, biochemical, TR-FRET, DNA-binding domain, human | Methyl-CpG-binding domain protein 2 (Homo sapiens), Q9UBB5 | MBD2 binding to methylated oligonucleotide | inhibition, % at 4.4 µM | 370,000 tested, 0.31% active | AID 686964, 2013; in the data active means inhibition above about 13%
# Active calls of the source: *.
SMILES,LEDGF integ inh,SIAE primary,TDP2 inh,PRMT1 inh,UHRF1 binding,MBD2 DNA inh
Cc1ccc(CCNC(=O)CCS(=O)(=O)c2ccc(Br)cc2)cc1,4,3,8,-2,24*,8
COc1ccc(C(=O)OCCCN(C)C2CN(Cc3cn(Cc4ccccc4F)nn3)S(=O)(=O)C2)cc1OC (stereo not given),5,-1,3,-1,19,10
CCOC(=O)c1c(NC(=O)C2c3ccccc3Oc3ccccc32)sc(C(N)=O)c1C,0,-9,2,-5,22*,5
COc1cc(/C=C2\C(=O)NN(c3ccccc3)C2=O)cc([N+](=O)[O-])c1O,4,10,-14,14,-3,-9
CCOC(=O)[C@]12CCCC3=C1N(CCC3)C(=O)[C@@H](CC(=O)NCc1ccccc1)C2,0,-3,7,-3,-1,-3
O=C(c1cccc(S(=O)(=O)Nc2ccccc2Cl)c1)N1CCN(c2ccccc2O)CC1,-2,-1,2,2,21*,3
O=S1(=O)CC(N2CCN(Cc3ccccc3F)CC2)CN1Cc1cn(Cc2ccc(C(F)(F)F)cc2)nn1 (stereo not given),8,3,-8,-5,21*,4
CC(=O)c1sc2nc(C)c3c(c2c1N)CCCC3,-3,-1,-4,5,-4,-2
CCn1c(SCC(=O)Nc2ccccc2-c2ccccc2)nnc1-c1ccc(C)cc1,-4,1,-7,7,2,2
Cc1ccc(C(=O)N2CCN(c3ccc(NC(=O)c4cccnc4)cc3)CC2)cc1,-3,9,1,0,-3,0
COc1ccc(CCNC(=O)CSc2cc(=O)[nH]c(N)n2)cc1OC,-1,5,-7,1,24*,8
CC(=O)c1ccc(OCc2cn(CC(=O)c3ccc(O)cc3)nn2)c(C)c1,3,0,4,2,23*,11
CCOC(=O)C1(CC/C(C)=N\NC(N)=O)CC(C)OC1=O (stereo not given),1,3,-16,2,21*,6
C[C@H]1[C@@H](OC(=O)NCc2cccs2)CC[C@@]23CCCN2C(=O)CCC[C@@H]13,-2,-2,2,-1,-4,0
COc1ccc(NCc2nnc(SCC(=O)Nc3cc(C)cc(C)c3)o2)cc1,-4,8,-2,24*,0,2
CN(/N=C/c1ccccc1Cl)c1ncc(Cl)cc1C(F)(F)F,0,-2,-4,3,2,2
Cn1c(=O)[nH]c(=O)c2[nH]c(NCCCN3CCOCC3)nc21,0,14,2,0,23*,5
COc1ccc(CN2CC(=O)N3[C@H]4c5cc(C)ccc5OC[C@@H]4[C@H](c4ccccc4)[C@]3(C)C2=O)cc1,3,-4,-12,22*,4,1
Cc1ccc(C)c(C(C)NC(=O)c2ccccc2Br)c1 (stereo not given),-3,3,-5,4,22*,0
COc1ccc(C(CCOC(=O)Oc2ccccc2)c2cc(OC)cc(OC)c2)cc1 (stereo not given),4,-1,-6,-4,-1,-1
O=C1C=CC(=O)N1Cc1ccncc1,0,-2,2,7,-1,5
FC(F)c1nc2ccccc2[nH]1,-2,5,4,-2,-1,-2
O=C(COC(=O)c1ccc([N+](=O)[O-])s1)c1ccc[nH]1,4,1,35*,-6,-3,3
O=c1c2cc(N3CCOCC3)ccc2[nH]c(=S)n1Cc1ccc(Cl)cc1,4,0,2,1,0,-4
COc1ccc(/C=C/C(=O)c2ccc(OC)cc2OC)c(OC)c1,3,-3,0,3,-3,1
SMILES,LEDGF integ inh,SIAE primary,TDP2 inh,PRMT1 inh,UHRF1 binding,MBD2 DNA inh
C[C@H](O)[C@@H]1C(=O)N2CCc3c([nH]c4c(-c5ccc6c(c5)OCO6)cccc34)[C@@H]2C[C@@H]1N(C)C(=O)Nc1ccccc1,0,-1,1,1,1,1
CC1CCCCN1CCNC(=O)Cn1nc(-c2ccccc2)ccc1=O (stereo not given),-1,-3,-7,-7,-3,-1
CN[C@H]1C[C@@H](c2ccccc2Br)N(C(C)=O)C[C@H]1CO,8,-7,-11,-4,-2,-3
Fc1ccc(F)c(Cn2ccc3ccc(-c4ccc5ccn(Cc6cc(F)ccc6F)c5c4)cc32)c1,-2,0,8,-1,0,-5
O=C(CNS(=O)(=O)c1cc2ccccc2s1)N1CCN(c2ccccn2)CC1,0,-9,3,-2,0,-3
CCN(CC)S(=O)(=O)c1ccc2c(c1)nc(SCC(=O)N(C)C1CCS(=O)(=O)C1)n2CC (stereo not given),-1,-2,-3,-1,-1,-5
COc1cccc(NC(=O)C2CCCN2C(=O)NCc2ccccc2)c1 (stereo not given),-2,4,3,3,3,1
Cc1cccc(N/C=C(\[N+](=O)[O-])S(=O)(=O)c2ccccc2)c1C,0,-1,5,-1,50*,-3
O=C(CBr)c1ccc([N+](=O)[O-])c(CS(=O)(=O)c2ccc(Cl)cc2)c1,-3,9,0,10,70*,-7
COc1cc(C2=NOC(C(=O)Nc3c(C)n(C)n(-c4ccccc4)c3=O)C2)cc(OC)c1OC (stereo not given),3,13,15,0,24*,13
COCCNC(=O)/C(C#N)=C/c1ccc(-c2ccc(S(=O)(=O)N3CCOCC3)cc2)o1,0,-10,-2,3,69*,-5
CC(CNC(=O)CC[C@H]1O[C@@H](n2cnc3c(NC(=O)c4ccccc4)ncnc32)[C@H](O)[C@@H]1O)c1ccccc1 (stereo not given in full),1,0,-9,-5,27*,0
NC(=O)c1c(NC(=O)C2CC=CCC2C(=O)O)sc2c1CCCCC2 (stereo not given),0,9,14,23*,3,7
COc1ccc(CNC(=O)c2ccc3c(c2)N(C)C(=O)CS3=O)cc1 (stereo not given),3,1,11,22*,0,-6
CCCN(C)C1CN(Cc2cn(Cc3ccc(Cl)cc3)nn2)S(=O)(=O)C1 (stereo not given),7,-5,-5,-6,13,1
CCN(CC)CCCNC(=O)C1(N[C@@H](Cc2c[nH]c3ccccc23)C(=O)NCC(OC)OC)CCCCC1,0,1,1,2,0,-4
CCCCNC(=O)C1c2ccccc2OCC(=O)N1C1CC1 (stereo not given),4,2,6,-1,21*,3
COc1cc(C(C)=O)ccc1OCc1cn(CC(=O)c2ccc(O)cc2)nn1,8,4,-1,-2,21*,7
